Assay results: ChEMBL document CHEMBL1131206, “Synthesis, anticonvulsant activity, and structure-activity relationships of sodium channel blocking 3-aminopyrroles” (J Med Chem, 1998)

How the values were obtained:
[1] = tested on: Mus musculus; assay: Anticonvulsant activity was measured by maximal electroshock seizure test in mice by ip administration; format: functional
Outline: (§1)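 Male albino CF No. 1 mice (18–25 g) were dosed ip and tested by maximal electroshock at the previously determined time of peak effect. Groups of at least eight mice received various doses until at least two points fell between 0% and 100% protection. ED50 and its 95% confidence interval were calculated. Single-dose entries give protection percentage at the indicated dose.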

[2] = tested on: Rattus norvegicus; assay: Minimal motor impairment activity by Rotarod test in rat following p.o. administration.; format: functional; details: po
Outline: (§2)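 Minimal motor impairment in male Sprague–Dawley rats (100 g) after oral dosing was judged at the time of peak effect. The criterion was overt ataxia, abnormal gait and stance, and/or loss of placing response and muscle tone. Groups had at least eight rats across various doses, and the median impairing dose with its 95% confidence interval was calculated.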

[3] = tested on: Rattus norvegicus; assay: Anticonvulsant activity in corneal kindled rats was determined when 50 mg/kg was administered intraperitoneally; format: functional; details: route intraperitoneal
Outline: (§3)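 Male Sprague–Dawley rats (100 g) kindled by daily corneal stimulation at 8 mA/60 Hz for 4 s until 10 consecutive stage 5 seizures (rearing and falling with clonus). Drug was given ip in 0.5% methyl cellulose in water at 0.04 mL/10 g body weight. Read-out was seizure score; abolition of the generalized (stage 4–5) seizure was the endpoint.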

[4] = tested on: Rattus norvegicus; assay: Anticonvulsant activity in corneal kindled rats was determined when 75 mg/kg was administered intraperitoneally; format: functional; details: route intraperitoneal; outline: as §3
[5] = tested on: Rattus norvegicus; assay: Anticonvulsant activity in corneal kindled rats was determined when 100 mg/kg was administered intraperitoneally; format: functional; details: route intraperitoneal; outline: as §3
[6] = tested on: Rattus norvegicus; assay: Anticonvulsant activity in corneal kindled rats was determined when 10 mg/kg was administered intraperitoneally; format: functional; details: route intraperitoneal; outline: as §3
[7] = tested on: Rattus norvegicus; assay: Anticonvulsant activity in corneal kindled rats was determined when 150 mg/kg was administered intraperitoneally; format: functional; details: route intraperitoneal; outline: as §3
[8] = tested on: Rattus norvegicus; assay: Anticonvulsant activity in corneal kindled rats was determined when 25 mg/kg was administered intraperitoneally; format: functional; details: route intraperitoneal; outline: as §3
[9] = tested on: Mus musculus; assay: Minimal motor impairment activity by Rotarod test in mice following i.p. administration.; format: functional; details: ip
Outline: (§4)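 Rotorod neurotoxicity test in male albino CF No. 1 mice dosed ip, run at the time of peak effect. Impairment was defined as failure to keep equilibrium for 60 s in each of three trials on the rotating rod. With groups of at least eight mice across various doses, the median motor-impairing dose and its 95% confidence interval were calculated.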

[10] = Partition coefficient (logP); format: physicochemical; details: octanol/water
[11] = tested on: Rattus norvegicus; assay: Anticonvulsant activity was measured by maximal electroshock seizure test in rat by po administration at 25 mg/kg; format: functional
Outline: (§5)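 Maximal electroshock test in male albino Sprague–Dawley rats (100 g) after oral dosing, run at the previously determined time of peak effect. At least eight rats per group received various doses until at least two points lay between 0% and 100% protection. ED50 with 95% confidence interval was calculated. Single-dose entries report percent protection at that dose.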

[12] = tested on: Mus musculus; assay: Anticonvulsant activity was measured by maximal electroshock seizure test in mice by ip administration at 30 mg/kg; format: functional; details: route intraperitoneal; outline: as §1
[13] = tested on: Rattus norvegicus; assay: Anticonvulsant activity was measured by maximal electroshock seizure test in rat by po administration at 50 mg/kg; format: functional; outline: as §5
[14] = tested on: Mus musculus; assay: Minimal motor impairment activity was measured by Rotarod test in mice by ip administration; format: functional; outline: as §4
[15] = tested on: Mus musculus; assay: Anticonvulsant activity was measured by maximal electroshock seizure test in mice by ip administration at 100 mg/kg; format: functional; details: route intraperitoneal; outline: as §1
[16] = tested on: Rattus norvegicus; assay: Minimal motor impairment activity was measured by Rotarod test in rat by po administration; format: functional; outline: as §2
[17] = tested on: Rattus norvegicus; assay: Anticonvulsant activity was measured by maximal electroshock seizure test in rat by po administration; format: functional; outline: as §5
[18] = tested on: Mus musculus; assay: Minimal motor impairment activity of the compound was measured by Rotarod test in mice by ip administration; No effective response; format: functional, organism-based; outline: as §4
[19] = tested on: Rattus norvegicus; assay: Minimal motor impairment activity of the compound was measured by […] in rat by po administration; No effective response; format: functional, organism-based; outline: as §2
[20] = tested on: Rattus norvegicus; assay: Anticonvulsant activity was measured by maximal electroshock seizure test in rat by po administration; No effective response; format: functional, organism-based; outline: as §5
[21] = tested on: Mus musculus; assay: Anticonvulsant activity was measured by maximal electroshock seizure test in mice by ip administration; No effective response; format: functional, organism-based; outline: as §1

Compound	ED50 [1] [mg/kg]	ED50 [2] [mg/kg]	ED50 [9] [mg/kg]	logP [10]	also measured
O=C1NC(=O)C(c2ccccc2)(c2ccccc2)N1 [PHENYTOIN]	6.5	> 500	42.8	–	Seizure score [3]: 4.4; Seizure score [4]: 3.7; Seizure score [5]: 3; Seizure score [6]: 5; Seizure score [7]: 3; Seizure score [8]: 4.7
COCCNC(=O)c1[nH]cc(-c2ccc(Cl)cc2)c1N1CCOCC1	–	–	–	3.3	–
O=C(O)c1[nH]cc(-c2ccc(Cl)cc2)c1N1CCOCC1	–	> 25	> 300	1.8	Protection [11]: 75%
COC(=O)c1[nH]cc(-c2ccc(Cl)cc2)c1N(C)CCN(C)C	–	> 50	< 30	3.3	Protection [12]: 100%; Protection [13]: 100%
CN(C)C(=O)c1[nH]cc(-c2ccc(Cl)cc2)c1N1CCOCC1	–	–	–	3.1	–
COC(=O)c1[nH]cc(-c2cccc(Br)c2)c1N1CCOCC1	–	–	–	–	ED50 [14]: > 300 mg/kg; Protection [15]: 100%; ED50 [16]: > 50 mg/kg; Protection [13]: 75%
NC(=O)c1[nH]cc(-c2ccc(Cl)cc2)c1N1CCOCC1	65	> 50	> 500	2.4	–
COC(=O)c1c(N2CCOCC2)c(-c2ccc(Cl)cc2)cn1C(C)=O	33.1	> 250	35.4	3.5	ED50 [17]: 13.6 mg/kg
Clc1ccc(-c2c[nH]nc2N2CCOCC2)cc1	47	> 50	300	–	Protection [13]: 100%
O=C(c1[nH]cc(-c2ccc(Cl)cc2)c1N1CCOCC1)N1CCOCC1	–	–	–	3.1	–
COC(=O)c1[nH]cc(-c2ccc(Cl)cc2)c1N1CCOCC1	58.1	> 500	56.4	3.5	ED50 [17]: 11.4 mg/kg
Clc1ccc(-c2cnoc2N2CCOCC2)cc1	–	–	–	–	ED50 [18]: No effective response; ED50 [19]: No effective response; ED50 [20]: No effective response; ED50 [21]: No effective response
C=CCNC(=O)c1[nH]cc(-c2ccc(Cl)cc2)c1N1CCOCC1	–	–	–	3.7	–
COC(=O)c1[nH]cc(-c2ccc(Cl)cc2)c1N1CCN(c2ccccc2)CC1	175	> 500	> 500	4.4	ED50 [17]: 12.5 mg/kg
Clc1ccc(-c2c[nH]cc2N2CCOCC2)cc1	62.1	> 200	115	3.2	ED50 [17]: 17.7 mg/kg
CC(C)COC(=O)c1[nH]cc(-c2ccc(Cl)cc2)c1N1CCOCC1	–	–	–	–	ED50 [18]: No effective response; ED50 [19]: No effective response; ED50 [20]: No effective response; ED50 [21]: No effective response
